Source: PubChem BioAssay (several laboratories)
Sampled rows, rich in hits. Any-hit rate of the full collection: about 2.5%.
Tb MetRS inh – T. brucei MetRS inhibitors, primary screen, biochemical, luminescence | purified T. brucei MetRS, ATP depletion, Kinase-Glo luminescence | methionyl-tRNA synthetase (Trypanosoma brucei brucei) | 360,000 tested, 0.4% active | inhibition, % at 11.9 µM;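 active = inhibition above a per-plate cutoff of the control wells' mean inhibition plus 3 SD, cut at about 5.5% in these data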
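Test system – parasite MetRS enzyme · Reagent – substrates ATP, L-methionine and bulk Escherichia coli tRNA · Doses – 11.9 µM compound single dose, 0.9% DMSO · Times – 15 min enzyme-compound preincubation, 2 h reaction, 10 min detection, 25 °C · Signal – Kinase-Glo luminescence, ATP depletion format · Controls – DMSO-only wells as low control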
Bfl-1 A1 inh – caspase 3/7 activation in MEF A1-2A-BIM cells, primary screen, A1 inhibitor project, cell-based, luminescence, HTS; Caspase-Glo 3/7 luminescence, 3 h; percent of clofoctol response, vehicle zero; caspase activation, % (no concentration beside the values); 330,000 tested, 0.066% active;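 active = over half of replicate activation scores above 10%, or exactly half above 10 with the replicate mean above 10; inconclusive = replicate mean below 10 yet half the replicates above 10; inactive = over half of replicates below 10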
NLRP3 yeast inh – NALP3 inflammasome inhibitors in reconstituted yeast, primary screen, luminescence, uHTS; 330,000 tested, 0.39% active; inhibition, % at 10 µM; Yeast reconstituted NLRP3/ASC/caspase-1, beta-gal luminescence, 24 h;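 active = inhibition of 50% or more; inactive = inhibition below 50%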
NALP1 yeast inh – NALP1 inflammasome inhibitors in reconstituted yeast, colorimetric, S. cerevisiae, triplicate retest; S. cerevisiae NALP1/ASC/caspase-1 growth, X-gal OD620, 72 h; inhibition, % at 10 µM; 280,000 tested, 0.61% active; AID 2071, 2009; in the data active = inhibition mostly above about 24%, no sharp cut-off; inactive = mostly below about 32%
MC4R antag cAMP – MC4R antagonists of cAMP signaling, primary screen, cell-based, TR-FRET, antagonist arm of biased-ligand search; 360,000 tested, 0.48% active; MC4R-expressing cells, MTII-stimulated cAMP, LANCE TR-FRET; Melanocortin receptor 4 (Homo sapiens), P32245; inhibition, % at 6.5 µM;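 active = inhibition above its plate's cutoff, the mean of tested wells on that plate plus 3 SD, cut at about 29% in these data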
Target sequence (P32245 whole entry, looked up): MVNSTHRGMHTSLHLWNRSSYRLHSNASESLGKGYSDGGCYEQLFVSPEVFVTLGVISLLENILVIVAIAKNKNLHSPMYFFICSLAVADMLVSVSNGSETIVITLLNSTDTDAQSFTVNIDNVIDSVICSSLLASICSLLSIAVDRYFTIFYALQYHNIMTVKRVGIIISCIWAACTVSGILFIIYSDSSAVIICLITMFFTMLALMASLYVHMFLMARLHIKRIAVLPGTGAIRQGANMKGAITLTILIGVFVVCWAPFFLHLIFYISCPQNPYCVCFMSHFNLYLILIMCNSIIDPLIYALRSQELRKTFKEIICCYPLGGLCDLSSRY
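System: U2OS cells stably expressing human melanocortin 4 receptor (MC4R). Reagent: Melanotan II challenge after compound preincubation. Doses: 6.5 µM. Times: 30-min compound, 1-h challenge, 1-h detection, room temperature. Measured by: TR-FRET with Eu-cAMP and labeled anti-cAMP, 671 nm. Replicates: singlicate.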
MC4R ag barr – MC4R agonists recruiting beta-arrestin, primary screen, cell-based, luminescence, agonist arm of biased-ligand search | U2OS MC4R beta-arrestin complementation; percent of melanotan II response, DMSO zero | activation, % at 8.9 µM | 360,000 tested, 0.98% active | AID 540308, 2011;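 active = activation above a per-plate cutoff, the mean activation of sample wells on that plate plus 3 SD, cut at about 8% in these data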
Each line names hits and unclear results; the compound was inactive in the other large screens.

Cc1ccc(O)c(NC2=C(Cl)C(=O)N(Cc3ccccc3)C2=O)c1	MC4R ag barr 8.7 (no result: Bfl-1 A1 inh, NLRP3 yeast inh)
c1ccc(-c2cc(NCCN3CCCCC3)c3ccccc3n2)cc1	none
O=C(CCc1nc(-c2ccccc2F)no1)Nc1ccc(Oc2ccccc2)cc1	Bfl-1 A1 inh inconclusive, NALP1 yeast inh 41
Cc1ccc(OCCN2CCN(CC(O)Cn3c4ccccc4c4ccccc43)CC2)cc1 (centres undefined)	NALP1 yeast inh 76 (no result: Tb MetRS inh, MC4R antag cAMP, MC4R ag barr)
Cc1c2c(nc3ccccc13)CCC(C)C2 (centres undefined)	NALP1 yeast inh 36
Cc1c(C(=O)Nc2nc3ccccc3[nH]2)oc2ccc(Br)cc12	none
CCCCOc1ccc(C(=O)O)cc1	NALP1 yeast inh 20
CC(C)(C)[C@@H]1COC(=O)[C@@H](Cc2ccc(F)cc2)C/C=C\C[C@H](CC(=O)N(CCO)Cc2ccccc2)C(=O)N1	none (no result: NALP1 yeast inh)
Nc1cc(C(=O)OCC(=O)Nc2cccc(S(=O)(=O)N3CCOCC3)c2)ccc1Cl	none (no result: NALP1 yeast inh)
O=C(Nc1ccc(S(=O)(=O)N2CCOCC2)cc1)c1cc(-c2cc(Cl)ccc2O)n[nH]1	MC4R ag barr 9.1
Cc1ccc(CN2C(=O)N/C(=C\c3ccc(N4CCOCC4)cc3)C2=O)cc1	MC4R ag barr 8.6
COc1cc2c3nnc(-c4ccc(F)cc4)c-3cn(Cc3ccccc3F)c2cc1OC	MC4R ag barr 11.8 (no result: Bfl-1 A1 inh, NLRP3 yeast inh)
CCc1c(C)c(C#N)c2nc3ccccc3n2c1NCCN(C)C	NALP1 yeast inh 32
C=CCn1cc(CN2CCC(C(=O)Nc3cccc(-c4cccc(Cl)c4)c3)CC2)c(C)n1	none
Cc1ccc(N=CNc2ccc(C)cc2C)c(C)c1	NALP1 yeast inh 41
CC(C)CN(C(=O)COC(=O)c1c(Cl)ccc(Cl)c1Cl)C1CCS(=O)(=O)C1 (centres undefined)	none
COc1ccc(Cl)cc1Nc1cc(C)nc2ncnn12	none (no result: Bfl-1 A1 inh, NLRP3 yeast inh, NALP1 yeast inh)
O=C(Nc1ccc(N=Nc2ccccc2)cc1)c1ccccc1Cl	MC4R ag barr 9.5
Cc1cccc(N2C(=O)CC(N3CCC(c4nc5ccccc5[nH]4)CC3)C2=O)c1 (centres undefined)	none
Cc1ccccc1SCC(=O)OCC(=O)NCc1ccccc1	none (no result: NALP1 yeast inh)
O=C(CCl)Nc1cccc(Oc2ccccc2)c1	MC4R ag barr 8.9
CC(c1ccccc1)n1c(N2CCNCC2)nc2c1c(=O)[nH]c(=O)n2C (centres undefined)	none
O=C(NCCNS(=O)(=O)c1cccc(C(F)(F)F)c1)c1cc(OCC(F)(F)F)ccc1OCC(F)(F)F	MC4R ag barr 28
O=C(Nc1ccc(Cl)cn1)Nc1ccc(Cl)cn1	NALP1 yeast inh 30
O=C(CCl)Nc1ccc(N=Nc2ccccc2)cc1	NALP1 yeast inh 78 (no result: Bfl-1 A1 inh, NLRP3 yeast inh)
OC(CN1CCN(Cc2ccccc2)CC1)Cn1c2ccccc2c2ccccc21 (centres undefined)	NALP1 yeast inh 50
N=c1c[n+](N2CCOCC2)[n-]o1	MC4R antag cAMP 31
CN(N=Nc1ccc([N+](=O)[O-])cc1)c1ccccc1	MC4R ag barr 8.3
CCCCOc1ccc(C(=O)N/C(=C\c2cccc([N+](=O)[O-])c2)C(=O)OCCC)cc1	MC4R ag barr 8.8
Cc1nn(Cc2ccccc2Cl)c(C)c1NC(=O)c1cc(-c2ccc(F)cc2)on1	MC4R ag barr 8.9
CC(=Nc1ccccc1)C1=C(O)C(CC(C)C)NC1=O (centres undefined)	none (no result: Bfl-1 A1 inh, NLRP3 yeast inh, NALP1 yeast inh)
COc1cc(/C=C2/CCC/C(=C\c3cc(O)c(OC)c(Cl)c3)C2=O)cc(Cl)c1O	NALP1 yeast inh 24
Cc1c(C#N)c(NC(=O)c2cccc(Cl)c2)n(Cc2ccccc2)c1C	none
CC(NC(=O)c1cccc(F)c1)C1CC2CCC1C2 (centres undefined)	none (no result: NALP1 yeast inh)
Nc1[nH]n2c(=O)cc(-c3ccccc3)nc2c1N=Nc1ccc2c(c1)OCO2	NALP1 yeast inh 42 (no result: Tb MetRS inh, MC4R antag cAMP, MC4R ag barr)
O=C(Nc1ccc(-c2nc3cc(NC(=O)c4cccs4)ccc3o2)cc1)c1cccs1	Bfl-1 A1 inh 17.4
CN(C(=O)C1CCC(=O)N(Cc2cccc(F)c2)C1)C1CCCCC1 (centres undefined)	none
O=C(CCl)Nc1ccc(-c2ccccc2)cc1	MC4R ag barr 9.1
CC(=O)c1c(O)c2ccccc2n(C(C)C)c1=O	NALP1 yeast inh 31
O=C(C[C@@H]1C/C=C\CC[C@H](Cc2ccc(F)cc2)C(=O)OC[C@@H]2CCCN2C1=O)NCCO	none (no result: NALP1 yeast inh)
CC(CN1CCOCC1)OC(=O)c1ccc(Br)cc1 (centres undefined)	none
CC(C)Sc1nc(N2CCOCC2)c2c(c1C#N)CC(C)(C)SC2	NALP1 yeast inh 35.6
C=CCN1C(=O)c2ccccc2NC1c1cc(Br)cs1 (centres undefined)	none
O=C(CCN1C(=O)COc2ccccc21)NCCN1CCN(c2ccccc2F)CC1	NALP1 yeast inh 32
COc1ccc(/C=N/NC(=O)c2nc(Cl)c(Cl)c(N)c2Cl)cc1COc1ccc(F)cc1F	MC4R ag barr 11
CCN1CCCC1CN(Cc1cc2ccc(C)cc2[nH]c1=O)C(=S)Nc1ccccc1OC (centres undefined)	none
CCOC(=O)/C=C1\Nc2ccccc2OC1=O	NALP1 yeast inh 47
COc1ccc(OCCNc2cc(Cl)ccc2[N+](=O)[O-])cc1	MC4R ag barr 10
c1ccc(CSc2nnc(Cc3ccccc3)o2)cc1	none
C[C@@H]1CN[C@@H](CCO)/C1=C\c1ccccc1	none (no result: Bfl-1 A1 inh, NLRP3 yeast inh, NALP1 yeast inh)
Cc1ccc(NS(=O)(=O)c2cccc(C(=O)NNC(=O)c3ccco3)c2)c(C)c1	none (no result: NALP1 yeast inh)
CNC[C@H](CC1CCCCC1)NC[C@H](Cc1ccccc1)NCCC12CC3CC(CC(C3)C1)C2	MC4R ag barr 26
CCCNc1ncc2c(=O)[nH][nH]c(=O)c2n1	none (no result: Bfl-1 A1 inh, NLRP3 yeast inh, NALP1 yeast inh)
CC(C)C[C@H]1CN(CCCC[C@H]2CNC(=O)C(=O)N2CCc2ccccc2)C(=O)C(=O)N1CCc1ccccc1	none (no result: Bfl-1 A1 inh, NLRP3 yeast inh, NALP1 yeast inh, MC4R antag cAMP, MC4R ag barr)
CCOc1ccc(C(=O)Nc2ccc(Cl)cn2)cc1Cl	MC4R ag barr 8.3
CCCCN(Cc1ccccc1)C(=O)C1CCN(S(=O)(=O)c2c(C)noc2C)CC1	NALP1 yeast inh 37
